Assay [1] addresses T1, Phospho-N-acetylmuramoyl-pentapeptide-transferase (Bacillus subtilis (strain 168), UniProt Q03521).
T1 sequence (Q03521 whole entry): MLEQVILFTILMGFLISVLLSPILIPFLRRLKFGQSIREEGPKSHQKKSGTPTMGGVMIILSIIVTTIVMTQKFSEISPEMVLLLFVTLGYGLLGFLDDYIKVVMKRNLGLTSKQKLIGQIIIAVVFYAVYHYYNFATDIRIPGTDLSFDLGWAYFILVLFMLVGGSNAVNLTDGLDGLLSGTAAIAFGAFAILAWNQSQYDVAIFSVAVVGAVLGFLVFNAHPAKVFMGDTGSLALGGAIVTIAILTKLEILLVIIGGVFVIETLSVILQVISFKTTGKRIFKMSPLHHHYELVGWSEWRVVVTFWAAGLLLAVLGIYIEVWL
Briefly: Inhibition of Bacillus subtilis transferase MraY after 30 mins. An outline of the steps:
(§1)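 Enzyme addition started the reaction, which ran 30 min at 37 °C and was stopped by 1 min at 100 °C. Radioactive spots were quantified by scanner. Residual activity (screen at 2 mM) and IC₅₀ were calculated against an inhibitor-free control; mean of triplicates.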

The subject of assay [2] is Escherichia coli. The assay is described as follows: Inhibition of Escherichia coli MurG at 1 mM after 30 mins. An outline of the steps: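 MurG from E. coli was assayed in final 200 mM Tris–HCl pH 7.5, 10 mM MgCl₂, UDP-[¹⁴C]GlcNAc, lipid I analogue and 35% (v/v) DMSO. The reaction ran 30 min at 37 °C and was stopped by boiling 3 min, then lyophilised. The residue was taken up in 2-propanol/ammonium hydroxide/water (6:3:1), which was also the chromatography mobile phase. Radioactive spots were quantified by scanner.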

In assay [3] the target is T2, Phospho-N-acetylmuramoyl-pentapeptide-transferase (Bacillus subtilis (strain 168)) (UniProt Q03521).
T2 sequence (whole entry): T1 sequence (Q03521 whole entry)
Briefly: Inhibition of Bacillus subtilis transferase MraY assessed as residual activity at 2 mM after 30 mins. The procedure, abridged:
as §1

Our source for the IC50, inhibition and Activity values is ChEMBL document CHEMBL1166006, “Bacterial transferase MraY inhibitors: synthesis and biological evaluation” (Bioorg Med Chem, 2010).

pIC50: −log10 of the molar value. The source made the active and inactive calls. No cut-off for these calls is given here.

As usually defined, the pIC50 is −log10 of the IC50, conventionally taken in molar units. A high value points to a low IC50.

In assay [1], `NCc1cn(C[C@H]2O[C@@H](OC[C@H]3O[C@@H](Cn4ccc(=O)[nH]c4=O)[C@@H](O)[C@@H]3O)[C@H](O)[C@@H]2O)nn1` gave a pIC50 of 3.23. For the same molecule, the inhibition entry in assay [2] was “inactive”.

In turn, `O=C(NCc1cn(C[C@H]2O[C@@H](OC[C@H]3O[C@@H](Cn4ccc(=O)[nH]c4=O)[C@@H](O)[C@@H]3O)[C@H](O)[C@@H]2O)nn1)[C@@H]1CCCN1` gave a pIC50 in assay [1] of 3.09. Also, the inhibition result in assay [2] is “inactive”.

In turn, `N=C(N)NC[C@H]1O[C@@H](OC[C@H]2O[C@@H](Cn3ccc(=O)[nH]c3=O)[C@@H](O)[C@@H]2O)[C@H](O)[C@@H]1O` had a pIC50 in assay [1] of 2.75. Moreover, the inhibition entry in assay [2] was “inactive”.

Take `O=C(NC[C@H]1O[C@@H](OC[C@H]2O[C@@H](Cn3ccc(=O)[nH]c3=O)[C@@H](O)[C@@H]2O)[C@H](O)[C@@H]1O)[C@@H]1CCCN1`: the Activity in assay [3] worked out at 61%. Also, the inhibition entry in assay [2] is “inactive”.

`N=C(N)NCc1cn(C[C@H]2O[C@@H](OC[C@H]3O[C@@H](Cn4ccc(=O)[nH]c4=O)[C@@H](O)[C@@H]3O)[C@H](O)[C@@H]2O)nn1`: the pIC50 in assay [1] is 3.22. The inhibition result in assay [2] is “inactive”.

On to `NC[C@H]1O[C@@H](OC[C@H]2O[C@@H](Cn3ccc(=O)[nH]c3=O)[C@@H](O)[C@@H]2O)[C@H](O)[C@@H]1O`, for which the pIC50 in assay [1] is 3.24. Moreover, the inhibition result in assay [2] is “inactive”.
